Measurements: ChEMBL document CHEMBL1125286, “Zatosetron, a potent, selective, and long-acting 5HT3 receptor antagonist: synthesis and structure-activity relationships” (J Med Chem, 1992)

Experiments:
[1] = biological target: T1, Serotonin 3 (5-HT3) receptor (Rattus norvegicus) (UniProt P35563+Q9JJ16); assay: 5-hydroxytryptamine 3 receptor antagonistic activity measured by inhibition of 5-HT-induced bradycardia (iv administration 10 ug/kg dose in urethane-anesthetized rats); format: functional, organism-based
In short: (§1)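 Urethane-anesthetized rats. First 5HT challenge 30 μg/kg iv gives a transient bradycardia. Once heart rate is back at steady state (≤5 min), test compound or saline goes in via the femoral vein. 5HT 30 μg/kg iv is repeated 15 min later. % inhibition is the difference between first and second bradycardia at peak, each animal its own control. Means ± SEM, groups of 3–16 rats.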

[2] = biological target: T1, Serotonin 3 (5-HT3) receptor (Rattus norvegicus); assay: 5-hydroxytryptamine 3 receptor antagonistic activity as inhibition of 5-HT-induced bradycardia after iv administration of 100 ug/kg dose in urethane-anesthetized rats; format: functional, organism-based; in short: as §1
[3] = biological target: T1, Serotonin 3 (5-HT3) receptor (Rattus norvegicus); assay: 5-hydroxytryptamine 3 receptor antagonistic activity was measured by the inhibition of 5H+ T-induced bradycardia after iv administration of 1000 ug/kg dose in urethane-anesthetized rats; format: functional, organism-based; in short: as §1
[4] = biological target: T1, Serotonin 3 (5-HT3) receptor (Rattus norvegicus); assay: 5-hydroxytryptamine 3 receptor antagonistic activity was measured by the inhibition of 5H+ T-induced bradycardia after iv administration of 3 ug/kg dose in urethane-anesthetized rats; format: functional, organism-based
In short: (§2)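 Urethane-anesthetized rats; antagonist or saline given iv via femoral vein after heart rate settled (≤5 min) from an initial 5HT challenge (30 µg/kg iv). 5HT was given again 15 min later. Peak bradycardia measured, each rat its own control; % inhibition = difference between first and second responses. Groups of 3–16 rats, means ± SEM.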

[5] = biological target: T1, Serotonin 3 (5-HT3) receptor (Rattus norvegicus); assay: Compound was tested for the inhibition of 5-HT-induced bradycardia after intravenous administration of 30 ug/kg dose in urethane-anesthetized rats; format: functional, organism-based; in short: as §1
[6] = biological target: T1, Serotonin 3 (5-HT3) receptor (Rattus norvegicus); assay: Compound was tested for the inhibition of 5-HT-induced bradycardia after peroral administration of 100 ug/kg dose in urethane-anesthetized rats; format: functional, organism-based
In short: (§3)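 Fasted rats gavaged (5 mL/kg) with antagonist or vehicle (distilled water). Urethane anesthesia and surgical preparation followed, 15–20 min before 5HT challenge. 5HT 30 µg/kg iv given 1 h after dosing, with vehicle-treated rats as controls. Peak % inhibition of bradycardia in groups of 3–11, means ± SEM.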

[7] = biological target: T1, Serotonin 3 (5-HT3) receptor (Rattus norvegicus); assay: Compound was tested for the inhibition of 5-HT-induced bradycardia after intravenous administration of 1 ug/kg dose in urethane-anesthetized rats; format: functional, organism-based; in short: as §2
[8] = biological target: T1, Serotonin 3 (5-HT3) receptor (Rattus norvegicus); assay: Compound was tested for the inhibition of 5-HT-induced bradycardia after peroral administration of 0.3 mg/kg at 3 hours in urethane-anesthetized rats; format: functional, organism-based; set-up: dose 0.3 mg/kg; conditions: at 0.3 mg/kg
In short: (§4)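 Duration study. Antagonist or vehicle is given by oral gavage to conscious rats. Rats are then urethane-anesthetized, surgically prepared and challenged with 5HT 0.03 mg/kg iv at the stated time after dosing. Peak inhibition of bradycardia is measured against vehicle-treated controls. Means ± SEM, groups of 3–11 rats.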

[9] = biological target: T1, Serotonin 3 (5-HT3) receptor (Rattus norvegicus); assay: Inhibition of 5-HT-induced bradycardia by 5-hydroxytryptamine 3+; format: functional
[10] = biological target: T1, Serotonin 3 (5-HT3) receptor (Rattus norvegicus); assay: Compound was tested for the inhibition of 5-HT-induced bradycardia after peroral administration in urethane-anesthetized rats
[11] = biological target: T1, Serotonin 3 (5-HT3) receptor (Rattus norvegicus); assay: Compound was tested for the inhibition of 5-HT-induced bradycardia after peroral administration of 0.3 mg/kg at 1 hour in urethane-anesthetized rats; format: functional, organism-based; set-up: dose 0.3 mg/kg; conditions: at 0.3 mg/kg; in short: as §4
[12] = biological target: T1, Serotonin 3 (5-HT3) receptor (Rattus norvegicus); assay: Compound was tested for the inhibition of 5-HT-induced bradycardia after peroral administration of 0.3 mg/kg at 6 hours in urethane-anesthetized rats; format: functional, organism-based; set-up: dose 0.3 mg/kg; conditions: at 0.3 mg/kg; in short: as §4
[13] = biological target: T1, Serotonin 3 (5-HT3) receptor (Rattus norvegicus); assay: Compound was tested for the inhibition of 5-HT-induced bradycardia after peroral administration of 10 ug/kg dose in urethane-anesthetized rats; format: functional, organism-based; in short: as §3
[14] = biological target: T1, Serotonin 3 (5-HT3) receptor (Rattus norvegicus); assay: Compound was tested for the inhibition of 5-HT-induced bradycardia after peroral administration of 0.3 mg/kg at 0.5 hours in urethane-anesthetized rats; format: functional, organism-based; set-up: dose 0.3 mg/kg; conditions: at 0.3 mg/kg; in short: as §4
[15] = biological target: T1, Serotonin 3 (5-HT3) receptor (Rattus norvegicus); assay: Compound was tested for the inhibition of 5-HT-induced bradycardia after peroral administration of 1000 ug/kg dose in urethane-anesthetized rats; format: functional, organism-based; in short: as §3
[16] = biological target: T1, Serotonin 3 (5-HT3) receptor (Rattus norvegicus); assay: 5-hydroxytryptamine 3 receptor antagonistic activity was measured by the inhibition of 5-HT-induced bradycardia after iv administration of 1000 ug/kg dose in urethane-anesthetized rats; format: functional, organism-based; in short: as §1

CN1C2CCC1CC(NC(=O)c1ccc3c(c1)CC(C)(C)O3)C2 (centres undefined)
inhibition [1]: 16.7%

Cc1cc2c(c(C(=O)OC3CC4CCC(C3)N4C)c1)OCC2 (centres undefined)
inhibition [1]: 28.8% | inhibition [2]: 67.2%

CC1Cc2cccc(C(=O)NC3CC4CCC(C3)N4C)c2O1 (centres undefined)
inhibition [1]: 22.3% | inhibition [2]: 87.6%

CN1C2CCC1CC(OC(=O)c1ccccc1Oc1ccccc1)C2 (centres undefined)
inhibition [3]: 54.5%

CN1[C@@H]2CC[C@H]1C[C@H](OC(=O)c1ccccc1)C2
inhibition [3]: 88.1%

CN1[C@@H]2CC[C@H]1C[C@@H](NC(=O)c1cc(Cl)cc3c1OC(C)(C)C3)C2 (stereo in doubt; 50)
inhibition [1]: 67.1% | inhibition [4]: 25.9%

CN1[C@@H]2CC[C@H]1C[C@@H](OC(=O)c1cc(Cl)cc(Cl)c1)C2
inhibition [1]: 9.7% | inhibition [2]: 71.4%

CN1C2CCC1CC(CC(=O)c1ccccc1)C2 (centres undefined)
inhibition [2]: 31.3%

CN1C2CCC1CC(NC(=O)c1cc(F)cc3c1OC(C)(C)C3)C2 (centres undefined)
inhibition [1]: 71.7%

CN1C2CCC1CC(NC(=O)c1cc(Br)cc3c1OC(C)(C)C3)C2 (centres undefined)
inhibition [1]: 68.7% | inhibition [4]: 15.9%

CC1Oc2c(C(=O)OC3CC4CCC(C3)N4C)cccc2C1C (stereo in doubt; 26)
inhibition [5]: 78.7% | inhibition [1]: 29.9% | inhibition [4]: 1.8%

CN1C2CCC1CC(NC(=O)c1c(Cl)ccc3c1OC(C)(C)C3)C2 (centres undefined)
inhibition [1]: 0.8%

CN1C2CCC1CC(OC(=O)c1cccc3c1OCC3)C2 (centres undefined)
inhibition [1]: 27% | inhibition [2]: 51.2%

CN1[C@@H]2CC[C@H]1C[C@@H](OC(=O)c1c[nH]c3ccccc13)C2
inhibition [6]: 39.8% | inhibition [7]: 20.1% | inhibition [8]: 65.2% | ED50 [9]: 3.1 µg/kg | ED50 [10]: 0.127 mg/kg | inhibition [11]: 77.4% | inhibition [12]: 17.4% | inhibition [13]: 0.1% | inhibition [14]: 86.6% | inhibition [15]: 85% | inhibition [4]: 54.2% | inhibition [2]: 70.6%

CC1Cc2cccc(C(=O)OC3CC4CCC(C3)N4C)c2O1 (centres undefined)
inhibition [1]: 30.6%

CN1C2CCC1CC(OC(=O)c1ccc(OC(F)(F)F)cc1)C2 (centres undefined)
inhibition [16]: 4.7%

CN1C2CCC1CC(NC(=O)c1cccc3c1OC(C)(C)C3)C2 (centres undefined)
inhibition [1]: 47.5% | inhibition [4]: 13.7%

CN1C2CCC1CC(NC(=O)c1cccc3c1CC(C)(C)O3)C2 (centres undefined)
inhibition [1]: 2.1%

Cc1cc2cccc(C(=O)OC3CC4CCC(C3)N4C)c2o1 (centres undefined)
inhibition [1]: 7.3%
